Assay [1] concerns Punta Toro virus. Kind of assay: Antiviral activity against 50 PFU Punta Toro virus Adames infected C57BL/6 mouse assessed as mean viral titer per 0.1 g of liver at 30 mg/kg, po twice daily administered 24 hrs post viral challenge measured on day 3 of viral infection. It is filed as functional. Put shortly:
(§1)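 Mice were infected subcutaneously with PTV and dosed by oral gavage twice daily with drug in 0.4% CMC. Five per group (10 placebo) were sacrificed on day 3 or 4. Serially diluted liver homogenate or serum went into triplicate LLC-MK2 wells, and CPE 50% endpoints were read at 6–8 days. The range was 2.8–9.5 log10 CCID50/0.1 g or 0.1 ml, with undetectable samples set to 2.8 and saturated samples to 9.5.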

Assay [2] relates to Punta Toro virus. Kind of assay: Antiviral activity against 500 PFU Punta Toro virus Adames infected C57BL/6 mouse assessed as mean day of death at 10 mg/kg, po twice daily for 5 days administered 24 hrs post viral challenge. It is filed as functional. Put shortly: (§2)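 Groups of 15 mice (25–30 placebo) were inoculated subcutaneously with PTV. Drug in 0.4% carboxymethylcellulose was given by oral gavage twice daily.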

Another assay deals with Junin virus. Kind of assay: Antiviral activity against Junin virus Candid-1 in Vero cells assessed as inhibition of virus-induced visual cytopathic effect after 7 to 8 days. It is filed as functional, organism-based. As to conditions: Mammarenavirus juninense, Candid-1, Vero.
Assay [3] deals with Punta Toro virus. The assay is described as follows: Antiviral activity against 50 PFU Punta Toro virus Adames infected C57BL/6 mouse assessed as animals with detectable virus level in liver at 10 mg/kg, po twice daily administered 24 hrs post viral challenge measured on day 3 of viral infection. It is filed as functional. Put shortly: (§3)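 T-705 was suspended in 0.4% carboxymethylcellulose and given by oral gavage twice daily. Mice were infected subcutaneously with PTV. Five mice per group (10 placebo) were sacrificed on day 3 or 4. Liver homogenate or serum was serially diluted onto triplicate LLC-MK2 monolayers, and CPE was read at 6–8 days. The detection limit was 2.8 log10 CCID50 per 0.1 g liver or 0.1 ml serum.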

The test system of assay [4] is Punta Toro virus. Kind of assay: Antiviral activity against Punta Toro virus Adames infected Syrian golden hamster assessed as mean day of death at 30 mg/kg, po twice daily for 6 days administered 4 hrs before viral challenge. It is filed as functional. Put shortly: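 Hamsters (groups of 15, placebo 25-30) were challenged subcutaneously with 50 PFU and dosed twice daily by oral gavage in 0.4% CMC vehicle.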

The test system of assay [5] is Pichinde virus. The assay is described as follows: Antiviral activity against Pichinde virus An 4763 infected Syrian golden hamster assessed as mean serum ALT levels at 50 mg/kg, po twice daily for 7 days administered 72 hrs post viral-challenge measured on day 7 of viral infection measured on day 7 of viral infection. It counts as functional. Put shortly:
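Hamsters were challenged intraperitoneally (bilateral, 65 PFU) and given twice-daily oral gavage doses (0.4% CMC vehicle). Five per group were sacrificed on day 7 and serum was collected. Serum ALT activity was measured by kinetic assay. Three sham-infected animals set the baselines.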

The subject of assay [6] is Pichinde virus. The assay is described as follows: Antiviral activity against Pichinde virus An 4763 infected Syrian golden hamster assessed as mean viral titer per 0.1 g of liver at 20 mg/kg, po twice daily for 7 days administered 24 hrs post viral-challenge measured on day 7 of viral infection. It is filed as functional. Put shortly: (§4)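 Hamsters (groups of 15, placebo 25-30) were dosed orally by gavage twice daily (drug suspended in 0.4% CMC) after bilateral intraperitoneal challenge with 65 PFU. Five per group were killed on day 7. Liver homogenate or serum was serially diluted onto triplicate B-SC-1 wells, CPE was read at 6-8 days, and the 50% endpoint was taken. Range was 2.8-9.5 log10 CCID50/0.1 g or 0.1 ml, with undetectable assigned <2.8.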

Assay [7] deals with Punta Toro virus. Kind of assay: Antiviral activity against Punta Toro virus Adames infected Syrian golden hamster assessed as inhibition of liver damage at 30 mg/kg, po twice daily administered 4 hrs before viral challenge measured on day 4 of viral infection. It counts as functional, organism-based. More on the design: dose 30 mg/kg. Put shortly: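 Hamsters were challenged subcutaneously with 50 PFU and dosed twice daily by oral gavage in 0.4% CMC. Five per group were sacrificed on day 3 or 4. Livers were scored 0-4 for icterus, and serum ALT was measured by kinetic assay against three sham-infected baseline animals.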

The test system of assay [8] is Punta Toro virus. The assay is described as follows: Antiviral activity against 50 PFU Punta Toro virus Adames infected C57BL/6 mouse assessed as animals with detectable virus level in liver at 30 mg/kg, po twice daily administered 24 hrs post viral challenge measured on day 3 of viral infection. It counts as functional. Put shortly:
as §3

Assay [9] relates to Pichinde virus. Kind of assay: Antiviral activity against Pichinde virus An 4763 infected Syrian golden hamster assessed as mean viral titer per 0.1 mL of serum at 50 mg/kg, po twice daily for 7 days administered 24 hrs post viral-challenge measured on day 7 of viral infection. It counts as functional. Put shortly:
as §4

For the next assay, the system named is La Crosse virus. Kind of assay: Antiviral activity against La Crosse virus assessed as inhibition of virus-induced visual cytopathic effect after 3 to 5 days. It counts as functional, organism-based. A digest of the protocol: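 Virus diluted in 2% FBS medium was added with half-log drug dilutions at infection. Plates were incubated at 37°C, 5% CO2, until maximal CPE in infected controls, then scored visually 3–5 days post-infection. EC50 was derived by regression analysis.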
Background: Damage to the host cells serves as the signal in cytopathic effect assays.

The test system of assay [10] is Punta Toro virus. The assay is described as follows: Antiviral activity against 500 PFU Punta Toro virus Adames infected C57BL/6 mouse assessed as animals with detectable virus level in liver at 10 mg/kg, po twice daily administered 24 hrs post viral challenge measured on day 3 of viral infection. It counts as functional. A digest of the protocol:
as §3

The subject of assay [11] is Punta Toro virus. Kind of assay: Antiviral activity against 5000 PFU Punta Toro virus Adames infected C57BL/6 mouse assessed as animals with detectable virus level in serum at 30 mg/kg, po twice daily administered 24 hrs post viral challenge measured on day 3 of viral infection. It counts as functional. A digest of the protocol: (§5)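 Mice were infected subcutaneously with PTV and dosed by oral gavage twice daily; 5 per group (10 placebo) were killed on day 3 or 4. Liver homogenate or serum was serially diluted onto triplicate LLC-MK2 monolayers, and CPE was read 6–8 days later. 50% endpoints gave log10 CCID50 per 0.1 g liver or 0.1 ml serum. Detection range was 2.8–9.5; undetectable samples were assigned <2.8.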

Assay [12] relates to Punta Toro virus. Kind of assay: Antiviral activity against 500 PFU Punta Toro virus Adames infected C57BL/6 mouse assessed as mean day of death at 30 mg/kg, po twice daily for 5 days administered 24 hrs post viral challenge. It is filed as functional. A digest of the protocol: as §2
A further assay has as its system Tacaribe virus. The assay is described as follows: Antiviral activity against Tacaribe virus TRVL11573 in Vero cells assessed as inhibition of virus-induced visual cytopathic effect after 7 to 8 days. It counts as functional, organism-based. As to conditions: Mammarenavirus tacaribeense. Put shortly:
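Subconfluent (50-70%) Vero cells were infected with virus in 2% FBS medium at the CCID50 giving maximal CPE. Half-log drug dilutions were added at infection. EC50 was obtained by regression analysis.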

Assay [13] has as its system Punta Toro virus. Kind of assay: Antiviral activity against 50 PFU Punta Toro virus Adames infected C57BL/6 mouse assessed as mean viral titer per 0.1 g of liver at 10 mg/kg, po twice daily administered 24 hrs post viral challenge measured on day 3 of viral infection. It is filed as functional. A digest of the protocol:
as §1

The subject of assay [14] is Punta Toro virus. The assay is described as follows: Antiviral activity against 5000 PFU Punta Toro virus Adames infected C57BL/6 mouse assessed as mean viral titer per 0.1 g of liver at 10 mg/kg, po twice daily administered 24 hrs post viral challenge measured on day 3 of viral infection. It counts as functional. Put shortly:
as §5

Assay [15] relates to Punta Toro virus. Kind of assay: Antiviral activity against 500 PFU Punta Toro virus Adames infected C57BL/6 mouse assessed as animals with detectable virus level in serum at 30 mg/kg, po twice daily administered 24 hrs post viral challenge measured on day 3 of viral infection. It is filed as functional. Put shortly:
as §3

Assay [16] concerns Punta Toro virus. The assay is described as follows: Antiviral activity against 50 PFU Punta Toro virus Adames infected C57BL/6 mouse assessed as mean day of death at 10 mg/kg, po twice daily for 5 days administered 24 hrs post viral challenge. It is filed as functional. A digest of the protocol: as §2

For 2 molecules, log10CCID50, Activity and EC50 results are on record in ChEMBL document CHEMBL1154414, “In vitro and in vivo activities of T-705 against arenavirus and bunyavirus infections” (Antimicrob Agents Chemother, 2007).

Activity calls are given as the source filed them. No cut-off for these calls is given here.

A word on the EC50: it is the concentration needed to bring the measured effect to its halfway point. Turning to `NC(=O)c1nc(F)cnc1O` [FAVIPIRAVIR], the log10CCID50 in the assay on Punta Toro virus [1] is recorded as <2.8; with Pichinde virus [6] it was >8.4; with Pichinde virus [9], <5.1; with Punta Toro virus [13], <2.8; in the assay with Punta Toro virus [14], <2.9. Besides, the Activity stood at 4.7 days in the assay with Punta Toro virus [2]; 0% in the assay with Punta Toro virus [3]; 6 days in the assay with Punta Toro virus [4]; 411 IU/L with Pichinde virus [5]; 40% in the assay with Punta Toro virus [8]; 0% in the assay with Punta Toro virus [10]. For the same molecule, the Activity was determined as 80% in the assay on Punta Toro virus [11], 5 days in the assay on Punta Toro virus [12], 80% in the assay with Punta Toro virus [15] and 5.8 days in the assay with Punta Toro virus [16]. Moreover, the concentration giving a half-maximal response (EC50) with Junin virus is 5 µM; with La Crosse virus, 32 µM; in the assay with Tacaribe virus, 6 µM. The result in the assay on Punta Toro virus [7] was Active.
As to `NC(=O)c1ncn([C@@H]2O[C@H](CO)[C@@H](O)[C@H]2O)n1` [RIBAVIRIN], the log10CCID50 is recorded as <2.8 in the assay on Punta Toro virus [1]; 6 in the assay with Pichinde virus [6]; <3.5 with Pichinde virus [9]; <3.3 in the assay with Punta Toro virus [13]; <2.8 in the assay on Punta Toro virus [14]. Besides, the Activity in the assay on Punta Toro virus [2] turned out to be 5 days; in the assay with Punta Toro virus [3], 40%; in the assay on Punta Toro virus [4] it was 13.3 days; in the assay on Pichinde virus [5] it was 15 IU/L; in the assay on Punta Toro virus [8] it was 20%; in the assay with Punta Toro virus [10], 20%. The Activity worked out at 60% with Punta Toro virus [11], 5.3 days in the assay with Punta Toro virus [12], 80% in the assay on Punta Toro virus [15] and 5.3 days in the assay on Punta Toro virus [16]. Besides, the EC50 in the assay on Junin virus is 11 µM; in the assay on La Crosse virus it was 70 µM; in the assay with Tacaribe virus it was 10 µM. The result in the assay with Punta Toro virus [7] was Active.
